# A selection: hits, their analogues and other compounds. The true share with any hit is near 2.8%.
# PAFAH1B3 FP inh – PAFAH1B3 (human) inhibition; 340,000 compounds, 0.28% hits; inhibition, % at 3.39 µM; Q15102; recombinant PAFAH1B3, FP-rhodamine probe, fluorescence polarization;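 active = inhibition above the screen-wide average of all tested compounds plus 3 SD, cut at about 25% in these data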;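 note: 0% = enzyme with DMSO only and 100% = wells lacking PAFAH1B3 protein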
# PAFAH1B2 FP inh – blocks human PAF acetylhydrolase 1b catalytic subunit 2 | P68402 | recombinant PAFAH1B2, FP-rhodamine activity probe, fluorescence polarization | inhibition, % at 3.39 µM | 340,000 compounds, 1.2% hits | AID 492953;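 active = inhibition above the mean of all tested compounds plus 3 SD, cut at about 24% in these data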;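 note: 0% = enzyme with DMSO and 100% = wells lacking PAFAH1B2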
# Target sequence (P68402 whole entry, looked up): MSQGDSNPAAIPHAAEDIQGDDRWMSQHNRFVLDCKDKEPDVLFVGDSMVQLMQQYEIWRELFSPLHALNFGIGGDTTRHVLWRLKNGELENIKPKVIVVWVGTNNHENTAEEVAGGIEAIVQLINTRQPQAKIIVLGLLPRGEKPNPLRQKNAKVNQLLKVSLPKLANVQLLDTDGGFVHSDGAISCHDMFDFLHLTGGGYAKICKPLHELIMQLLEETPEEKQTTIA
# PAFAH2 FP inh – inhibitors of human PAFAH2 | recombinant PAFAH2, FP-rhodamine activity probe, fluorescence polarization | Q99487 | 340,000 compounds, 0.99% hits | AID 492956 | inhibition, % at 3.39 µM;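 active = inhibition above the mean over all tested compounds plus 3 SD, cut at about 30% in these data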;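 note: inhibitors block probe labeling of enzyme so polarization drops; 0% = enzyme with DMSO and 100% = wells lacking PAFAH2 protein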
# pPAFAH inh – inhibitors of human plasma PAF acetylhydrolase (pPAFAH) | inhibition, % at 3.39 µM | AID 463082 | recombinant pPAFAH, FP-rhodamine probe fluorescence polarization | Q13093 | 330,000 compounds, 1.5% hits;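 active = inhibition above the mean inhibition across the screen plus 3 SD, cut at about 25% in these data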;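 note: inhibitors block binding of the rhodamine activity-based probe so polarization drops; 0% = enzyme with DMSO and 100% = wells lacking pPAFAH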
# Target sequence (Q13093 whole entry, looked up): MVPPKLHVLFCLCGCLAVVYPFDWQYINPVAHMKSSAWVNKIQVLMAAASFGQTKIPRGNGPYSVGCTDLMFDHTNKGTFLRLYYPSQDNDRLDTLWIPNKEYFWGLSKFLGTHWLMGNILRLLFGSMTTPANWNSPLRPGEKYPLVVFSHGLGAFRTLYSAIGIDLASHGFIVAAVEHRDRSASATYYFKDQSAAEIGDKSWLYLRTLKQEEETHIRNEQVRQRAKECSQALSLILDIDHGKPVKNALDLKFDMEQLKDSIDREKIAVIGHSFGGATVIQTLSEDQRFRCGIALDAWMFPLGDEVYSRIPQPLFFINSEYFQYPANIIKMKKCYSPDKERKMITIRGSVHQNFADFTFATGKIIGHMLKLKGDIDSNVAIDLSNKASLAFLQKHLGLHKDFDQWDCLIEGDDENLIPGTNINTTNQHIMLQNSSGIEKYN
# HTRA1 inh – blocks human HTRA1 serine peptidase | Q92743 | inhibition, % at 5.96 µM | AID 504803 | recombinant HTRA1, FP-rhodamine activity-based probe, fluorescence polarization | 340,000 compounds, 0.5% hits; in the data active = inhibition above about 36%;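 note: 0% = enzyme with DMSO and 100% = wells lacking enzyme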
# mABHD4 FP – inhibitors of mouse ABHD4. Q8VD66. purified mABHD4, FP-Rh probe fluorescence polarization. inhibition, % at 8.92 µM. 370,000 compounds, 0.54% hits. AID 720543;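 active = inhibition exceeding the mean over every tested compound plus 3 SD, cut at about 30% in these data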;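 note: 0% = plate median of compound wells and 100% = S159A mutant with DMSO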
#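 Assay system: wild-type mouse ABHD4 protein; compound: single nominal dose of 8.92 µM, 0.89% DMSO final; schedule: 45 min + 60 min at 25 °C; measured by: FP readout, ex 525 nm / em 598 nm; evaluation: % inhibition of FP-Rh probe binding versus controls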
# * = called active by the depositor; x = no result shown.
SMILES,PAFAH1B3 FP inh,PAFAH1B2 FP inh,PAFAH2 FP inh,pPAFAH inh,HTRA1 inh,mABHD4 FP
O=c1cc(-c2ccc(O)c(O)c2)oc2cc(O[C@@H]3O[C@H](CO)[C@@H](O)[C@H](O)[C@H]3O)cc(O)c12,66.6*,67.0*,52.4*,15.3,59.9*,x
O=C(COC(=O)/C=C/c1ccc(OC(F)F)cc1)Nc1ccc(N2CCOCC2)cc1,4.5,2.9,2.4,7.9,0.1,-2.9
O=S(=O)(O)c1cc(OS(=O)(=O)c2ccccc2)cc2ccccc12,7.1,30.5*,2.9,-3.4,-0.6,-13.8
CC(=O)c1sc(N/N=C\c2ccc(Br)cc2)nc1C,10.3,3.4,-1.0,6.4,-6.0,18.3
Cc1cc(C)c(NS(=O)(=O)c2ccccc2)c(C)c1,-2.3,-0.4,-2.7,x,-2.5,5.0
Cn1c(=O)cc(OCCCC(=O)Nc2cc(C(F)(F)F)ccn2)c2ccccc21,x,x,x,x,x,-4.0
CCCCc1ccc(-c2csc(/C(C#N)=C\c3ccc(C)o3)n2)cc1,-9.5,-2.8,-8.4,10.1,-11.8,11.7
O=C(NNS(=O)(=O)c1cccc(Cl)c1)c1cc(-c2ccc(F)cc2)nc2ccccc12,-5.9,39.9*,-4.3,1.9,-26.6,-16.7
Cc1cccc(Nc2nc(-c3c(C)nc4ccccn34)cs2)c1,14.1,1.7,0.7,30.4*,6.2,28.2
O=C1CC[C@@H](OCc2ccccc2)CCN1CC[C@H](Sc1ccccc1)c1ccccc1,-1.8,5.3,32.6*,31.8*,-45.2,-1.9
O=C1C(Cl)=C(NCCN2CCCCC2)C(=O)c2ccccc21,29.2*,3.3,-1.1,7.2,8.8,x
CCN(CC)c1ccc(/C=C2\CCC(/C=N/NC(=O)c3ccc(=O)n(C)c3)=C2N2CCOCC2)cc1,5.5,3.4,-0.7,29.2*,7.9,-0.8
CC(COc1ccc(S(C)(=O)=O)cc1)CN1CCC(C(O)(c2ccccc2)c2ccccc2)CC1 (configuration not stated),x,x,x,x,x,-3.0
CC1CCN(S(=O)(=O)c2ccc(NC(=O)c3ccco3)cc2)CC1,9.1,27.0*,-10.8,-5.2,-14.9,-3.1
O=S(=O)(Nc1ccc(Cc2ccncc2)cc1)c1ccc(Br)s1,9.6,10.1,2.9,26.3*,-12.2,2.7
CCOC(=O)[C@]12CCCC=C1N(CCCOC)C(=O)[C@@H]2CC(=O)N1CCSCC1,x,x,x,x,x,-1.1
Cc1c(C(=O)OCCOc2ccc(Br)cc2)sc(=S)n1C,3.3,28.0*,2.6,-1.4,-22.6,3.7
COc1cccc(CNC(=O)CN2CCCc3ccccc32)c1OC,x,x,x,x,x,4.2
CCC(C)N1C(=O)/C(=C/c2c(NCCCOC(C)C)nc3c(C)cccn3c2=O)SC1=S (configuration not stated),37.5*,34.4*,52.0*,-0.3,-5.8,-7.5
CC(C)(C)c1ccc(C2=CC(c3ccccc3F)n3ncnc3N2)cc1 (configuration not stated),16.5,48.1*,0.8,24.4,-16.9,-1.7
COCCn1c(=O)[nH]c(=O)c2c1nc(-c1ccc(-c3ccc(Cl)cc3[N+](=O)[O-])o1)n2Cc1ccccc1,2.8,4.1,4.2,27.3*,17.1,16.2
COc1ccc(C2NC(C(=O)O)Cc3c2[nH]c2ccccc32)cc1OC (configuration not stated),12.9,9.8,3.5,7.4,-2.3,7.7
COC(=O)c1cc(-c2cnc(OC)nc2OC)c(=O)n2c1CCC2,x,x,x,x,x,-6.3
Cc1ccc(S(=O)(=O)NCC(=O)N2CCN(c3ccccn3)CC2)cc1C,x,x,x,x,x,2.7
CCCC#Cc1ccc2c(c1)COc1c3ccccc3nn1-2,0.1,0.1,-3.5,3.5,-10.5,5.2
SMILES,PAFAH1B3 FP inh,PAFAH1B2 FP inh,PAFAH2 FP inh,pPAFAH inh,HTRA1 inh,mABHD4 FP
Cc1ccccc1C1=C/C(=C(\SS/C(C(=O)c2ccc(OCC(=O)O)c(Cl)c2Cl)=C2\C=C(c3ccccc3C)SS2)C(=O)c2ccc(OCC(=O)O)c(Cl)c2Cl)SS1,24.6,25.5*,33.6*,x,-0.5,10.2
CC(=O)NS(=O)(=O)c1ccc(NC(=O)CC23CC4CC(CC(Br)(C4)C2)C3)cc1,5.5,24.5*,-4.8,-0.5,0.7,7.1
CCOc1ncccc1C(=O)OCC(=O)Nc1cc(C(C)(C)C)ccc1OC,3.0,6.0,6.2,28.4*,-9.0,7.3
COc1cccc(-c2nnc(SCC(=O)Nc3ccc(OCc4ccccc4)cc3)n2Cc2ccco2)c1,x,x,x,x,x,-8.9
O=C(O)c1ccc(S(=O)(=O)c2ccc3c(c2)C(=O)N(NC(=O)c2ccc(O)cc2)C3=O)cc1,4.4,3.8,2.1,0.4,-0.8,2.4
O=C(Nc1cc(S(=O)(=O)N2CCCC2)ccc1Cl)C1=COCCO1,1.6,3.8,-4.6,8.4,1.9,-1.6
Oc1ccc(N=C/C=C/c2cccc(Br)c2)cc1-c1nc2ccccc2s1,15.6,4.3,7.9,37.2*,43.8*,x
N/C(=N\OC(=O)CCC1CCCC1)c1ccc(Cl)cc1,-6.5,25.3*,9.8,-2.2,-0.3,-0.1
CC(=O)OC12CCCN(C1)/C(=C/c1ccccc1)C2 (configuration not stated),x,x,x,x,x,4.9
COc1ccc2c(c1)O/C(=C\c1ccccc1C)C2=O,3.8,2.2,-8.4,27.2*,-23.9,-4.9
COc1cccc(C(=O)N[C@H](C(=O)N2CCC[C@H]2C(=O)NCCc2ccccc2Cl)C(C)C)c1,x,x,x,x,x,-1.5
O=C(Nc1nc2ncccn2c1-c1ccc(F)c(F)c1)c1ccccc1,x,x,x,x,x,0.1
COc1ccc(CNC2CCC23CCC(C)CC3)cc1 (configuration not stated),x,x,x,x,x,1.1
CC1CN(C(=O)c2cc(S(=O)(=O)N3CCN(c4ccccc4)CC3)ccc2Cl)CC(C)O1 (configuration not stated),8.2,2.1,3.0,3.8,-2.1,3.5
CC1CCCN(S(=O)(=O)c2ccc(Br)s2)C1 (configuration not stated),2.2,10.4,-0.5,1.9,-4.4,-4.8
O=C(N/N=C/c1ccc([N+](=O)[O-])o1)c1ccccc1NS(=O)(=O)c1cccs1,4.6,5.9,5.7,33.9*,20.0,26.6
CC(C)(C)OC(=O)NCCc1ccccc1/C=C/S(=O)(=O)NC1CCCC1,x,x,x,x,x,4.6
Nc1c(C(=O)O)ccc2c1C(=O)c1ccccc1C2=O,2.9,3.5,-2.1,8.6,1.9,1.8
CCc1ccccc1N1CSC2=C(C#N)C(c3cc(OC)c(OC)cc3OC)CC(=O)N2C1 (configuration not stated),8.2,2.2,7.5,25.3*,0.8,7.9
CC(C)Oc1cccc(C(=O)C2CCCN(Cc3ccc4nonc4c3)C2)c1 (configuration not stated),-4.2,-1.8,-0.3,32.3*,-7.5,-3.8
Cc1ccc(N2NC(=O)/C(=C/c3ccc(-c4ccc(Cl)c(C(=O)O)c4)o3)C2=O)cc1,5.5,-0.4,23.7,15.0,4.8,28.0
Cc1cc(C)c(OCC(=O)OCC(=O)NCCC2=CCCCC2)c(C)c1,8.1,2.8,-1.0,33.3*,-4.6,4.3
Cc1cc(C(=O)OCC(=O)Nc2cccc(S(N)(=O)=O)c2)c(C)o1,3.9,3.5,28.0,5.0,-4.0,-4.5
